The results in this text go back to ChEMBL document CHEMBL4619810, “Fluorescent H2 Receptor Squaramide-Type Antagonists: Synthesis, Characterization, and Applications” (ACS Med Chem Lett, 2020).

The target in series [1] is Histamine H2 receptor (Rattus norvegicus, UniProt P25102). The experiment in a line: Displacement of [125I]-aminopotentidine from rat H2R expressed in human COS7 cells incubated for 90 mins gamma counting method. The format is cell-based, COS-7.
Series [2] deals with T1, Histamine H2 receptor (Homo sapiens, UniProt P25021). The experiment in a line: Displacement of [3H]UR-DE257 from Gsalphas-coupled human H2R expressed in baculovirus infected Sf9 cells incubated for 60 mins by scintillation counting method. A general note: Displacement assays read how much labelled ligand stays bound in the presence of the test substance.
T1 sequence (P25021 whole entry): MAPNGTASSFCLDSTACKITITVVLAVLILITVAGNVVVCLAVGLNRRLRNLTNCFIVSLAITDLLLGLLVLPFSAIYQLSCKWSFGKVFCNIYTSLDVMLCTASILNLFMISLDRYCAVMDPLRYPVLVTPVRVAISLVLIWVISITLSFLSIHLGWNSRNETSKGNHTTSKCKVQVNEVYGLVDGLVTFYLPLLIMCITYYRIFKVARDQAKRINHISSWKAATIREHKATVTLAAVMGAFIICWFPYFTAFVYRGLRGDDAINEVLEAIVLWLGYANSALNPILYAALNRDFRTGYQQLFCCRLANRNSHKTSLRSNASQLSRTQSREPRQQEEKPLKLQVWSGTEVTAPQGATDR
The target in series [3] is T1, Histamine H2 receptor. The experiment in a line: Binding affinity to human H2R expressed in human HEK293T cells incubated for 90 mins by flowcytometry. The format is cell-based, HEK-293T. An outline of the steps:
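Flow cytometric saturation binding of fluorescent ligands on suspended HEK293T-hH2R-qs5 cells, 90 min incubation; pKd reported as mean ± SEM from three independent experiments, each in duplicate.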

For series [4], the target named is T1, Histamine H2 receptor. Kind of series: Binding affinity to human H2R expressed in human HEK293T cells incubated for 60 mins by automated cell imaging analysis. It counts as cell-based, HEK-293T.
In series [5] the target is T1, Histamine H2 receptor. The experiment in a line: Binding affinity to human H2R expressed in human HEK293T cells incubated for 60 mins by imaging flow cytometry analysis. The settings on record: for Ka: HEK-293T. It counts as cell-based.
Series [6] has as its target T1, Histamine H2 receptor. The experiment in a line: Agonist activity at human H2R expressed in human HEK293T cells assessed as effect on beta-arrestin2 recruitment incubated for 60 mins by brightglo-reagent based assay. It counts as cell-based. The note with it: HEK-293T. In general terms: Activated receptors often draw arrestin, which recruitment assays turn into a signal.

In series [7] the target is T1, Histamine H2 receptor. Kind of series: Binding affinity to H2R in human HEK293T cell membrane assessed as drug localization at 100 nM incubated for 20 mins by confocal microscopy analysis. The format is cell-based. The settings on record: HEK-293T. Summed up:
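Live HEK293T-hH2R-qs5 cells exposed to fluorescent ligand at 100 nM, 20 min, room temperature; receptor binding at the cell membrane visualized by confocal laser scanning microscopy (63x/1.40 oil immersion objective).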

Series [8] has as its target T1, Histamine H2 receptor. The experiment in a line: Binding affinity to H2R in human HEK293T cell membrane assessed as drug localization at 100 nM in presence of famotidine incubated for 20 mins by confocal microscopy analysis. The format is cell-based. The settings on record: HEK-293T. Summed up: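 HEK293T-hH2R-qs5 cells incubated with fluorescent ligand (100 nM) for 20 min at rt in the presence of famotidine (300-fold excess) to define nonspecific binding; membrane localization imaged by confocal laser scanning microscopy, 63x/1.40 oil objective.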

Series [9] deals with T1, Histamine H2 receptor. Kind of series: Binding affinity to H2R in human HEK293T cell membrane assessed as drug localization at 75 nM incubated for 60 mins followed by compound washoff by confocal microscopy analysis. It counts as cell-based. The settings on record: HEK-293T. Summed up:
(§1)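 Adherent HEK293T-hH2R-qs5 cells incubated with fluorescent ligand 60 min at rt, then washed; Hoechst 33342 nuclear counterstain; famotidine (300-fold excess) defines nonspecific binding; membrane localization imaged by automated cell imaging.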

Series [10] concerns HEK-293T. Kind of series: Cytotoxicity against human HEK293T cells assessed as reduction in cell viability at 100 nM incubated for 90 mins by flow cytometry analysis. The settings on record: 1.5 h, 0.1 µM. The format is cell-based. (In general: A flow cytometer gives signals particle by particle.)
For series [11], the system named is HEK-293T. The experiment in a line: Cytotoxicity against human HEK293T cells assessed as reduction in cell viability at 150 nM incubated for 60 mins by H33342 staining based imaging analysis. The note with it: 1 h, 0.15 µM.
Series [12] has as its target T1, Histamine H2 receptor. The settings on record: Sf9.
For series [13], the system named is HEK-293T. Kind of series: Cytotoxicity against human HEK293T cells assessed as reduction in cell viability at 500 nM incubated for 90 mins by flow cytometry analysis. It counts as cell-based. The note with it: 1.5 h, 0.5 µM.
Series [14] has as its system HEK-293T. Kind of series: Cytotoxicity against human HEK293T cells assessed as reduction in cell viability at 500 nM incubated for 60 mins by H33342 staining based imaging analysis. The settings on record: 1 h, 0.5 µM.
For series [15], the system named is HEK-293T. Kind of series: Cytotoxicity against human HEK293T cells assessed as reduction in cell viability at 3000 nM incubated for 90 mins by flow cytometry analysis. The format is cell-based. The note with it: 1.5 h, 3 µM.
Series [16] deals with HEK-293T. Kind of series: Cytotoxicity against human HEK293T cells assessed as reduction in cell viability at 3000 nM incubated for 60 mins by H33342 staining based imaging analysis. The note with it: 1 h, 3 µM.
Series [17] concerns the target T1, Histamine H2 receptor. The experiment in a line: Binding affinity to H2R in human HEK293T cell membrane assessed as drug localization at 250 nM incubated for 60 mins followed by compound washoff by confocal microscopy analysis. The format is cell-based. The settings on record: HEK-293T. An outline of the steps:
as §1

Series [18] has as its system HEK-293T. Kind of series: Cytotoxicity against human HEK293T cells assessed as reduction in cell viability at 1000 nM incubated for 60 mins by H33342 staining based imaging analysis. The settings on record: 1 h, 1 µM.
Series [19] deals with T1, Histamine H2 receptor. Kind of series: Binding affinity to H2R in human HEK293T cell membrane assessed as drug localization at 500 nM incubated for 60 mins followed by compound washoff by confocal microscopy analysis. The format is cell-based. The settings on record: HEK-293T. An outline of the steps:
as §1

Series [20] deals with T1, Histamine H2 receptor. The experiment in a line: Binding affinity to H2R (unknown origin).
Series [21] concerns the target T1, Histamine H2 receptor. Kind of series: Binding affinity to human H2R expressing Sf9 cells incubated for 60 mins by microbeta scintillation counter method.
In series [22] the test system is HEK-293T. Kind of series: Cytotoxicity against human HEK293T cells assessed as reduction in cell viability at 3500 nM incubated for 90 mins by flow cytometry analysis. The format is cell-based. The settings on record: 1.5 h, 3.5 µM.

Activity calls are given as the source filed them. No cut-off for these calls is given here. Where only a bound is given, the exact number is not on record here.

Histamine H2 receptor (Rattus norvegicus, UniProt P25102), sequence (P25102 whole entry): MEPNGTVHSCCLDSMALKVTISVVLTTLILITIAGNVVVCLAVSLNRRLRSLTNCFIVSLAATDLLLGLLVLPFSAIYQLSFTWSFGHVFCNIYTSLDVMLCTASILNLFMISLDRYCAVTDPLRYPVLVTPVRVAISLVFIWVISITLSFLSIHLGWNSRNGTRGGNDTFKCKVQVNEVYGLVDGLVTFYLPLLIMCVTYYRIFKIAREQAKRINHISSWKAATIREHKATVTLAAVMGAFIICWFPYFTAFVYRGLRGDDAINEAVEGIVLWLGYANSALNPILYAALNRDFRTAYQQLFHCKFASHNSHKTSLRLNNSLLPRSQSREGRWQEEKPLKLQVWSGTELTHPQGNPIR

On Histamine H2 receptor [1], `N#CN=C(NCCCCCCCCNc1ccc([N+](=O)[O-])c2n[o+][n-]c12)NCCCOc1cccc(CN2CCCCC2)c1` showed a Ki of under 100 nM.
`C[N+]1=C(/C=C/C=C/C=C2\N(CCCCCC(=O)NCCCCCCNc3c(NCCCOc4cccc(CN5CCCCC5)c4)c(=O)c3=O)c3ccccc3C2(C)C)C(C)(C)c2ccccc21.O=C(O)C(F)(F)F.O=C([O-])C(F)(F)F` had a Ki on Histamine H2 receptor [2] of 21.4 nM. The Kd on Histamine H2 receptor [3] is 12.9 nM; at Histamine H2 receptor [4], 15.1 nM. Besides, the Ka at Histamine H2 receptor [5] lay within 15000 to 33300 M⁻¹ s⁻¹. In addition, the outcome at Histamine H2 receptor [6] was inactive. Also, the result at Histamine H2 receptor [7], at Histamine H2 receptor [8] and at Histamine H2 receptor [9] was Active. Also, the Activity result in the series with HEK-293T [10] and with HEK-293T [11] was “Non-Toxic” in each case. Besides, the negative logarithm of the Kb (pKb) at Histamine H2 receptor [12] was found to be 7.73.
On Histamine H2 receptor [2], `Cc1cc(/C=C/C=C/c2ccc(N(C)C)cc2)cc(C)[n+]1CCCCNc1c(NCCCOc2cccc(CN3CCCCC3)c2)c(=O)c1=O.O=C(O)C(F)(F)F.O=C([O-])C(F)(F)F` showed a Ki of 17.8 nM. Besides, the Kd was 28.2 nM at Histamine H2 receptor [3], 74.1 nM at Histamine H2 receptor [4] and 87.1 nM on Histamine H2 receptor [5]. For the same compound, the Activity result in the series on HEK-293T [13] and in the series with HEK-293T [14] was “Non-Toxic” throughout.
On Histamine H2 receptor [2], `CC1(C)C(/C=C/C=C/C=C2\N(CCCCCC(=O)NCCCCNc3c(NCCCOc4cccc(CN5CCCCC5)c4)c(=O)c3=O)c3ccccc3C2(C)C)=[N+](CCCCS(=O)(=O)[O-])c2ccccc21.O=C(O)C(F)(F)F.O=C(O)C(F)(F)F` showed an inhibitory constant (Ki) of 324 nM. The dissociation constant (Kd) at Histamine H2 receptor [3] was 562 nM; at Histamine H2 receptor [4] it was 170 nM. The Activity entry with HEK-293T [15] and with HEK-293T [16] was “Non-Toxic” in each case.
As for `Cc1cc(/C=C/C=C/c2ccc(N(C)C)cc2)cc(C)[n+]1CCCCCCCNc1c(NCCCOc2cccc(CN3CCCCC3)c2)c(=O)c1=O.O=C(O)C(F)(F)F.O=C([O-])C(F)(F)F`, the affinity at Histamine H2 receptor [2] corresponds to a Ki of 17.4 nM. The Kd at Histamine H2 receptor [3] was 18.6 nM; on Histamine H2 receptor [4] it was 89.1 nM; on Histamine H2 receptor [5] it was 64.6 nM. Moreover, on Histamine H2 receptor [5], the Ka was 71700 M⁻¹ s⁻¹. Besides, the outcome on Histamine H2 receptor [6] was inactive. The outcome on Histamine H2 receptor [7], at Histamine H2 receptor [8] and on Histamine H2 receptor [17] was Active. The Activity entry with HEK-293T [13] and in the series with HEK-293T [18] was “Non-Toxic” in each case. The pKb at Histamine H2 receptor [12] was 7.85.
In the case of `CC1(C)C(/C=C/C=C/C=C2\N(CCCCCC(=O)NCCCCCCNc3c(NCCCOc4cccc(CN5CCCCC5)c4)c(=O)c3=O)c3cc(S(=O)(=O)O)ccc3C2(C)C)=[N+](CCCCS(=O)(=O)[O-])c2ccccc21.O=C(O)C(F)(F)F.O=C(O)C(F)(F)F`, on Histamine H2 receptor [2], the Ki is 1320 nM. At Histamine H2 receptor [4], the dissociation constant (Kd) is 447 nM. On Histamine H2 receptor [19], the outcome was Active. The Activity entry in the series with HEK-293T [16] is on record as “Non-Toxic”.
Turning to `CC1(C)C(/C=C/C=C/C=C2\N(CCCCCC(=O)NCCCCCCNc3c(NCCCOc4cccc(CN5CCCCC5)c4)c(=O)c3=O)c3ccccc3C2(C)C)=[N+](CCCCS(=O)(=O)[O-])c2ccccc21.O=C(O)C(F)(F)F.O=C(O)C(F)(F)F`, at Histamine H2 receptor [2], the inhibitory constant (Ki) was 77.6 nM. The dissociation constant (Kd) on Histamine H2 receptor [3] was 47.9 nM; on Histamine H2 receptor [4], 16.2 nM. The Ka on Histamine H2 receptor [5] is 15000 to 33300 M⁻¹ s⁻¹. In addition, the outcome on Histamine H2 receptor [7], on Histamine H2 receptor [8] and at Histamine H2 receptor [9] was Active. Further, the Activity result in the series with HEK-293T [13] and in the series with HEK-293T [14] was “Non-Toxic” in each case. The same compound had a negative logarithm of the Kb (pKb) on Histamine H2 receptor [12] of 6.49.
`CC1(C)C(/C=C/C=C/C=C2\N(CCCCCC(=O)NCCCCNc3c(NCCCOc4cccc(CN5CCCCC5)c4)c(=O)c3=O)c3cc(S(=O)(=O)O)ccc3C2(C)C)=[N+](CCCCS(=O)(=O)[O-])c2ccccc21` had a Ki at Histamine H2 receptor [2] of 2040 nM. In addition, at Histamine H2 receptor [6], the result was inactive.
In turn, `CC1(C)C(/C=C/C=C/C=C2\N(CCCCCC(=O)NCCCCCNc3c(NCCCOc4cccc(CN5CCCCC5)c4)c(=O)c3=O)c3ccccc3C2(C)C)=[N+](CCCCS(=O)(=O)[O-])c2ccccc21` gave a pKb at Histamine H2 receptor [20] of 6.89.
Turning to `[3H]CC([3H])C(=O)NCCCCCCNc1c(NCCCOc2cccc(CN3CCCCC3)c2)c(=O)c1=O` (centres undefined), the Kd on Histamine H2 receptor [21] is 31 nM.
For the compound `C[N+]1=C(/C=C/C=C/C=C2\N(CCCCCC(=O)NCCCCNc3c(NCCCOc4cccc(CN5CCCCC5)c4)c(=O)c3=O)c3ccccc3C2(C)C)C(C)(C)c2ccccc21.O=C(O)C(F)(F)F.O=C([O-])C(F)(F)F`, the Ki on Histamine H2 receptor [2] was 269 nM. Besides, the dissociation constant (Kd) was 288 nM at Histamine H2 receptor [3] and 120 nM on Histamine H2 receptor [4]. Besides, the Activity result in the series with HEK-293T [22] and in the series with HEK-293T [14] was “Non-Toxic” each time.
On to `Cc1cc(/C=C/C=C/c2ccc(N(C)C)cc2)cc(C)[n+]1CCCCCCNc1c(NCCCOc2cccc(CN3CCCCC3)c2)c(=O)c1=O.O=C(O)C(F)(F)F.O=C([O-])C(F)(F)F`, for which the affinity at Histamine H2 receptor [2] corresponds to a Ki of 19.5 nM. Besides, the dissociation constant (Kd) at Histamine H2 receptor [3] is 14.5 nM. Besides, the outcome at Histamine H2 receptor [6] was inactive. The Activity entry in the series with HEK-293T [13] is reported as “Non-Toxic”. This compound also displayed a negative logarithm of the Kb (pKb) at Histamine H2 receptor [12] of 7.21.
Regarding `CNc1ccccc1C(=O)NCCN/C(=N\C#N)NCCCOc1cccc(CN2CCCCC2)c1`, the inhibitory constant (Ki) at Histamine H2 receptor [1] was under 100 nM.

One may read the Ki as the equilibrium dissociation constant of an inhibitor or competing ligand from its target. As usually defined, the Kd is a measure of binding affinity in units of concentration. The term pKb denotes −log10 of the Kb, conventionally taken in molar units. High values mean a low Kb, low ones a high Kb.
